Assay [1] has as its target D(1A) dopamine receptor (Rattus norvegicus, UniProt P18901). Description: Displacement of [3H]SCH23390 from dopamine D1 receptor in Wistar rat striatal membrane by liquid scintillation counting. It counts as cell membranes, Striatum. Summed up: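 Striata from male Wistar rats (200–250 g) homogenized in 50 mM Tris-HCl pH 7.4, centrifuged twice at 20,000 g, resuspended in Tris-Mg buffer (5 mM MgSO4, 0.5 mM EDTA, 0.02% ascorbic acid). 100 µg protein incubated 1 h at 25° with 0.25 nM [3H]SCH 23390 (final), compounds at 6 or 11 concentrations 10^-9–10^-4 M. Nonspecific binding with 30 µM SK&F 38393. GF/B filtration. IC50 with 95% confidence limits by Litchfield–Wilcoxon, 4–8 determinations per concentration.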
A general note: Displacement assays read how much labelled ligand stays bound in the presence of the test substance.

Assay [2] concerns the target D(2) dopamine receptor (Rattus norvegicus, UniProt P61169). Kind of assay: Displacement of [3H]raclopride from dopamine D2 receptor in Wistar rat striatal membrane by liquid scintillation counting. It counts as cell membranes, Striatum. Summed up: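 Male Wistar rat (200–250 g) striatal membranes, centrifuged four times at 20,000 g, resuspended in Tris-ions buffer (120 mM NaCl, 5 mM KCl, 1 mM CaCl2, 1 mM MgCl2, 0.1% ascorbic acid, pH 7.4). 200 µg protein incubated 1 h at 25° with 0.5 nM [3H]raclopride (final), compounds at 6 or 11 concentrations 10^-9–10^-4 M. Nonspecific binding with 50 µM apomorphine. GF/B filtration. IC50 by Litchfield–Wilcoxon, 4–8 determinations per concentration.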

The species named for assay [3] is Rattus norvegicus. Description: Selectivity ratio of IC50 for dopamine D1 receptor in Wistar rat striatal membrane to IC50 for dopamine D2 receptor in Wistar rat striatal membrane. It counts as cell membranes.

The structures appear in SMILES notation.

D(1A) dopamine receptor, sequence (P18901 whole entry): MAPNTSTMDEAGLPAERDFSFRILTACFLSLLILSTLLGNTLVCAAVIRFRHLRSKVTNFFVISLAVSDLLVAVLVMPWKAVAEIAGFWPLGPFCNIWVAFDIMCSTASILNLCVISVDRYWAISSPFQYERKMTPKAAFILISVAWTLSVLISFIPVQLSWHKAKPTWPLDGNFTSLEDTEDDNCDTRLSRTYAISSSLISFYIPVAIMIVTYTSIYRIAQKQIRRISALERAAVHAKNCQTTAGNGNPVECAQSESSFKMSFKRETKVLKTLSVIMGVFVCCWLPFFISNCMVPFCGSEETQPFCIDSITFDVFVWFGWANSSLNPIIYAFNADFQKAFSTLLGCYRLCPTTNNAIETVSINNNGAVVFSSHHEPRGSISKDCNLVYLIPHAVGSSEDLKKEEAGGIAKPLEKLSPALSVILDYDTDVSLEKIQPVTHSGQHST
D(2) dopamine receptor, sequence (P61169 whole entry): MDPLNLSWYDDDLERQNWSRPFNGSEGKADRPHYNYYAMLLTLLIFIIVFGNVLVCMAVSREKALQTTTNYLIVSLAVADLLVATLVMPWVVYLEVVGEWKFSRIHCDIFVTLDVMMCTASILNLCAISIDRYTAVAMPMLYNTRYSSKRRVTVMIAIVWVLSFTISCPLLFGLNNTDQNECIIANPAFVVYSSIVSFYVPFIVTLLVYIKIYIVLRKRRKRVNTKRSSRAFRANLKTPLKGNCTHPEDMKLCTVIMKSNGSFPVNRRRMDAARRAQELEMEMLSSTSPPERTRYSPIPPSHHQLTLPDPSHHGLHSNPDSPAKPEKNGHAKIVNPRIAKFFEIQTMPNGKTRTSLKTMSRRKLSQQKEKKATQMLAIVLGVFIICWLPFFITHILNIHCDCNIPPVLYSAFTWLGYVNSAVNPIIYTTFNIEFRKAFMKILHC

`COc1cc2c(cc1Oc1c(O)c(OC)cc3c1[C@H](Cc1ccc(OC)c(-c4cc(C=O)ccc4O)c1)N(C)CC3)C(=O)N(C)CC2`: the half-maximal inhibitory concentration (IC50) (commonly the concentration at which inhibition is half-maximal) in assay [1] was > 30 µM; in assay [2] it was 10 µM. Besides, the Ratio IC50 in assay [3] was > 3.

As to `COc1cc2c3cc1Oc1c(O)c(OC)cc4c1[C@@H](C(=O)c1ccc(O)c(c1)-c1cc(ccc1OC)C[C@H]3N(C)CC2)N(C)CC4`, the IC50 in assay [1] was 90.2 µM; in assay [2], 16.2 µM. In addition, in assay [3], the Ratio IC50 was 5.6.

As to `COc1ccc2cc1Oc1ccc(cc1)C[C@H]1c3c(cc(OC)c(OC)c3Oc3cc4c(cc3OC)CCN(C)[C@@H]4C2)CCN1C`, the 50% inhibitory concentration (IC50) came out at 39.1 µM in assay [1] and 28.4 µM in assay [2]. Moreover, the Ratio IC50 in assay [3] worked out at 1.4.

For `COc1cc2c(cc1OC)[C@@H](Cc1ccc(Oc3cc(C[C@H]4c5cc(OC)c(OC)cc5CCN4C)ccc3OC)cc1)N(C)CC2`, the IC50 in assay [1] stood at 5.64 µM; in assay [2] it was 1.45 µM. Further, the Ratio IC50 in assay [3] worked out at 3.9.

On to `COc1cc2c3cc1Oc1c(O)c(OC)cc4c1[C@H](Cc1ccc(OC)c(c1)-c1cc(ccc1O)C(=O)[C@H]3N(C)CC2)N(C)CC4`, for which the concentration for half-maximal inhibition (IC50) in assay [1] is 11.1 µM; in assay [2] it was 2.76 µM. In addition, in assay [3], the Ratio IC50 turned out to be 4.

Regarding `COc1cc2c(cc1OC)[C@@H](Cc1ccc(Oc3cc(C[C@@H]4c5cc(OC)c(OC)cc5CCN4C)ccc3OC)cc1)N(C)CC2`, the IC50 in assay [1] and in assay [2] was > 100 µM in each case.

Take `COc1ccc(C[C@H]2c3c(cc(OC)c4c3Oc3cc5c(cc3O4)CCN(C)C5=O)CCN2C)cc1-c1cc(C=O)ccc1O`: the concentration for half-maximal inhibition (IC50) was > 100 µM in assay [1] and 81.6 µM in assay [2]. For the same compound, the Ratio IC50 in assay [3] was > 1.2.

As to `COc1cc2c(cc1O)[C@@H](Cc1ccc(OC)c(Oc3ccc(C[C@H]4c5cc(O)c(OC)cc5CCN4C)cc3)c1)N(C)CC2`, the IC50 in assay [1] stood at 5.6 µM; in assay [2], 0.027 µM. Besides, the Ratio IC50 in assay [3] turned out to be 207.

`COc1ccc2cc1Oc1ccc(cc1)C[C@H]1c3cc(c(OC)cc3CCN1C)Oc1c(OC)c(OC)cc3c1[C@@H](C2)N(C)CC3`: the figures for the IC50 in assay [1] and in assay [2] were 33.3 µM and 0.67 µM, respectively. For the same compound, the Ratio IC50 in assay [3] turned out to be 49.6.

Regarding `COc1ccc2cc1Oc1ccc(cc1)C[C@@H]1c3c(cc(OC)c(O)c3Oc3cc4c(cc3OC)CCN(C)[C@H]4C2)CCN1C` (racemic), the 50% inhibitory concentration (IC50) in assay [1] stood at 15.4 µM; in assay [2], 66.4 µM. Moreover, the Ratio IC50 in assay [3] turned out to be 0.2.

In the case of `COc1cc2c(cc1O)[C@@H](Cc1ccc(O)c(Oc3ccc(C[C@H]4c5cc(O)c(OC)cc5CCN4C)cc3)c1)N(C)CC2`, the half-maximal inhibitory concentration (IC50) in assay [1] stood at 1.04 µM; in assay [2] it was 0.3 µM. In addition, the Ratio IC50 in assay [3] is 3.5.

In the case of `COc1ccc(C=O)cc1Oc1ccc(C[C@H]2c3c(cc(OC)c(OC)c3Oc3cc4c(cc3OC)CCN(C)C4=O)CCN2C)cc1`, the IC50 in assay [1] and in assay [2] was > 30 µM each time.

For `COc1cc2c3cc1Oc1c(O)c(OC)cc4c1[C@H](Cc1ccc(OC)c(c1)-c1cc(ccc1O)C[C@H]3N(C)CC2)N(C)CC4`, the IC50 in assay [1] was > 100 µM; in assay [2], 3.18 µM. In addition, the Ratio IC50 in assay [3] is 31.4.

For the compound `COc1cc2c(cc1OC)[C@@H](Cc1ccc(OC)c(Oc3ccc(C[C@H]4NCCc5cc(OC)c(OC)cc54)cc3)c1)N(C)CC2`, the IC50 in assay [1] and in assay [2] was > 100 µM throughout.
